From ChEMBL document CHEMBL2040734, “Benzothiazoles: search for anticancer agents” (2012)

Assays:
Type in all cases: functional
SF-539 [1] = test: Cytotoxicity against human SF539 cells assessed as cell growth at 10 '-5 M after 48 hrs by sulforhodamine B assay; details: SF-539, 48 h, read-out: Activity
COLO 205 = test: Cytotoxicity against human COLO205 cells assessed as cell growth at 0.01 uM after 48 hrs by sulforhodamine B assay; details: COLO 205, 48 h, read-out: Activity
Outline: (§1)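 NCI-60 five-dose screen. Cells were grown in RPMI 1640 with 5% FBS and 2 mM L-glutamine and preincubated 24 h. Compound (DMSO stock) was tested at 0.01, 0.1, 1, 10 and 100 µM for 48 h at 37 °C. Cells were fixed in situ with cold TCA (final 10%) and stained with 0.4% SRB. A515 was read, and percent growth was calculated against time-zero and control plates.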

MDA-MB-435 = test: Cytotoxicity against human MDA-MB-435 cells assessed as cell growth at 100 uM after 48 hrs by sulforhodamine B assay; details: MDA-MB-435, 48 h, read-out: Activity
NCI/ADR-RES [2] = test: Cytotoxicity against human NCI/ADR-RES cells assessed as cell growth at 10 uM after 48 hrs by sulforhodamine B assay; details: read-out: Activity
U-251 [3] = test: Cytotoxicity against human U251 cells assessed as cell growth at 100 uM after 48 hrs by sulforhodamine B assay; details: U-251, 48 h, read-out: Activity
HOP-62 = test: Growth inhibition of human HOP62 cells after 48 hrs by sulforhodamine B assay; details: HOP-62, 48 h; for CC50: read-out: LC50 (the source's name)
Outline: (§2)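 Adherent NCI-60 lines were grown in RPMI 1640 with 5% FBS and 2 mM L-glutamine, plated at 5000–40,000 cells/well and preincubated 24 h. They were then exposed to five concentrations (0.01–100 µM, from a DMSO stock) for 48 h at 37 °C, 5% CO2. Cells were fixed with cold TCA (10% final, 60 min, 4 °C) and stained with 0.4% SRB. Dye was solubilized in 10 mM Tris base and A515 read. GI50 was derived from time-zero, control and treated absorbances.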

A498 [4] = test: Growth inhibition of human A498 cells after 48 hrs by sulforhodamine B assay; details: A498, 48 h; for CC50: read-out: LC50 (the source's name)
Outline: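 A498 adherent renal cells, plated in RPMI 1640 with 5% FBS and 2 mM L-glutamine, were preincubated for 24 h and then exposed for 48 h at 37 °C to 0.01–100 µM. Fixation was 10% TCA (final) for 60 min at 4 °C, then SRB staining and absorbance at 515 nm. GI50 was derived from (Ti−Tz)/(C−Tz)×100 = 50, using time-zero plates.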

M14 = test: Cytotoxicity against human M14 cells assessed as cell growth at 100 uM after 48 hrs by sulforhodamine B assay; details: M14, 48 h, read-out: Activity
IGROV-1 = test: Cytotoxicity against human IGROV1 cells assessed as cell growth at 1 uM after 48 hrs by sulforhodamine B assay; details: IGROV-1, 48 h, read-out: Activity
NCI-H23 = test: Cytotoxicity against human NCI-H23 cells assessed as cell growth at 0.01 uM after 48 hrs by sulforhodamine B assay; details: NCI-H23, 48 h, read-out: Activity
MDA-MB-231 = test: Cytotoxicity against human MDA-MB-231 cells assessed as cell growth at 100 uM after 48 hrs by sulforhodamine B assay; details: MDA-MB-231, 48 h, read-out: Activity
SF-539 [5] = test: Growth inhibition of human SF539 cells after 48 hrs by sulforhodamine B assay; details: SF-539, 48 h; outline: as §2
U-251 [6] = test: Cytotoxicity against human U251 cells assessed as cell growth at 0.01 uM after 48 hrs by sulforhodamine B assay; details: U-251, 48 h, read-out: Activity
NCI/ADR-RES [7] = test: Growth inhibition of human NCI/ADR-RES cells after 48 hrs by sulforhodamine B assay; outline: as §2
A498 [8] = test: Cytotoxicity against human A498 cells assessed as cell growth at 0.1 uM after 48 hrs by sulforhodamine B assay; details: A498, 48 h, read-out: Activity; outline: as §1
NCI-H522 = test: Cytotoxicity against human NCI-H522 cells assessed as cell growth at 1 uM after 48 hrs by sulforhodamine B assay; details: NCI-H522, 48 h, read-out: Activity
SK-MEL-2 = test: Cytotoxicity against human SK-MEL-2 cells assessed as cell growth at 0.01 uM after 48 hrs by sulforhodamine B assay; details: SK-MEL-2, 48 h, read-out: Activity
OVCAR-5 = test: Cytotoxicity against human OVCAR5 cells assessed as cell growth at 100 uM after 48 hrs by sulforhodamine B assay; details: OVCAR-5, 48 h, read-out: Activity
KM12 [9] = test: Cytotoxicity against human KM12 cells assessed as cell growth at 0.01 uM after 48 hrs by sulforhodamine B assay; details: KM12, 48 h, read-out: Activity
A549 = test: Cytotoxicity against human A549 cells assessed as cell growth at 1 uM after 48 hrs by sulforhodamine B assay; details: A549, 48 h, read-out: Activity; outline: as §1
SF-268 = test: Cytotoxicity against human SF268 cells assessed as cell growth at 0.1 uM after 48 hrs by sulforhodamine B assay; details: SF-268, 48 h, read-out: Activity
HT-29 = test: Cytotoxicity against human HT-29 cells assessed as cell growth at 100 uM after 48 hrs by sulforhodamine B assay; details: HT-29, 48 h, read-out: Activity
Outline: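 Five-dose NCI panel run at 0.01, 0.1, 1, 10 and 100 µM. Cells were in RPMI 1640 with 5% FBS and 2 mM L-glutamine, seeded at 5000–40,000 cells/well and pre-incubated 24 h. Drug was diluted from a DMSO stock into medium with 50 µg/ml gentamicin. Exposure was 48 h at 37 °C, 5% CO2. Cells were fixed with cold TCA and stained with 0.4% SRB, read at 515 nm. Percent growth came from time-zero, control and test absorbances.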

OVCAR-4 = test: Cytotoxicity against human OVCAR4 cells assessed as cell growth at 100 uM after 48 hrs by sulforhodamine B assay; details: OVCAR-4, 48 h, read-out: Activity
MCF7 = test: Growth inhibition of human MCF7 cells after 48 hrs by sulforhodamine B assay; details: MCF7, 48 h; for CC50: read-out: LC50 (the source's name); outline: as §2
786-0 = test: Cytotoxicity against human 786-0 cells assessed as cell growth at 10 uM after 48 hrs by sulforhodamine B assay; details: 786-0, 48 h, read-out: Activity; outline: as §1
DU-145 = test: Growth inhibition of human DU145 cells after 48 hrs by sulforhodamine B assay; details: DU-145, 48 h; for CC50: read-out: LC50 (the source's name); outline: as §2
KM12 [10] = test: Cytotoxicity against human KM12 cells assessed as cell growth at 10 '-5 M after 48 hrs by sulforhodamine B assay; details: KM12, 48 h, read-out: Activity

| Compound | growth at 10 µM (SF-539 [1]) [%] | growth at 0.01 µM (COLO 205) [%] | growth at 100 µM (MDA-MB-435) [%] | growth at 10 µM (NCI/ADR-RES [2]) [%] | growth at 100 µM (U-251 [3]) [%] | GI50 (HOP-62) [nM] | TGI (HOP-62) [nM] | CC50 (HOP-62) [µM] | CC50 (A498 [4]) [µM] | growth at 100 µM (M14) [%] | growth at 1 µM (IGROV-1) [%] | growth at 0.01 µM (NCI-H23) [%] | growth at 100 µM (MDA-MB-231) [%] | GI50 (SF-539 [5]) [µM] | LC50 (SF-539 [5]) [µM] | TGI (SF-539 [5]) [µM] | growth at 0.01 µM (U-251 [6]) [%] | GI50 (NCI/ADR-RES [7]) [nM] | LC50 (lethal concentration, 50% net cell kill) (NCI/ADR-RES [7]) [µM] | TGI (NCI/ADR-RES [7]) [nM] | other results |
| --- | --- | --- | --- | --- | --- | --- | --- | --- | --- | --- | --- | --- | --- | --- | --- | --- | --- | --- | --- | --- | --- |
| Cc1ccc2nc(Nc3c(C)cccc3C)sc2c1 | 45.3 | 107 | -10 | 22 | 31 | 3860 | > 100000 | > 100 | > 100 | 53 | 83 | 94 | -6 | 66.8 | > 100 | > 100 | 97 | 639 | > 100 | > 100000 | growth at 0.1 µM (A498 [8]): 68%; growth at 1 µM (NCI-H522): 38%; growth at 0.01 µM (SK-MEL-2): 94%; growth at 100 µM (OVCAR-5): 78%; growth at 0.01 µM (KM12 [9]): 101%; growth at 1 µM (A549): 83%; growth at 0.1 µM (SF-268): 100%; growth at 100 µM (HT-29): 39%; growth at 100 µM (OVCAR-4): 77%; GI50 (MCF7): 1200 nM; TGI (MCF7): > 100000 nM; CC50 (MCF7): > 100 µM; growth at 10 µM (786-0): 56%; GI50 (DU-145): > 100000 nM; TGI (DU-145): > 100000 nM; CC50 (DU-145): > 100 µM; growth at 10 µM (KM12 [10]): 11.1% |
| Clc1cccc(Cl)c1Nc1nc2cccc(Cl)c2s1 | -47.5 | 105 | -67 | -72 | -50 | 1270 | 2620 | 5.38 | 4.16 | -56 | 55 | 95 | -70 | 1.48 | 6.4 | 3.08 | 104 | 531 | 6.23 | 2150 | GI50 (A498 [4]): 260 nM; TGI (A498 [4]): 1620 nM; growth at 0.1 µM (A498 [8]): 67%; growth at 1 µM (NCI-H522): 51%; growth at 0.01 µM (SK-MEL-2): 98%; growth at 100 µM (OVCAR-5): -96%; growth at 0.01 µM (KM12 [9]): 99%; growth at 1 µM (A549): 55%; growth at 0.1 µM (SF-268): 97%; growth at 100 µM (HT-29): -56%; growth at 100 µM (OVCAR-4): -87%; GI50 (MCF7): 811 nM; TGI (MCF7): 2240 nM; CC50 (MCF7): 5.37 µM; growth at 10 µM (786-0): -93%; GI50 (DU-145): 1410 nM; TGI (DU-145): 2750 nM; CC50 (DU-145): 5.39 µM; growth at 10 µM (KM12 [10]): -68.5% |
